The compounds below were run on Rattus norvegicus (assay: Time from onset of action until significant (i.e., >= 30%) inhibition of pressor response no longer observed (1 mg/kg intravenous route).).
Assay type: functional
Method in brief: (§1)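 Same conscious-rat AII challenge protocol: AII 0.1 μg/kg iv boluses repeated after iv or po dosing, ΔMAP recorded. Duration is the time from onset until inhibition falls below 30% and stays below 30% for two further AII challenges. Averaged over at least two rats.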

Compound | Duration [h]
CCCCc1nnc(SCc2ccccc2-c2nn[nH]n2)n1Cc1ccc(-c2ccccc2-c2nn[nH]n2)cc1 | 0.6
CCCCc1nnc(SCc2ccc(OC)cc2)n1Cc1ccc(NC(=O)c2ccccc2-c2nn[nH]n2)cc1 | 0.2

Each compound was assayed against T1, Type-1 angiotensin II receptor (Oryctolagus cuniculus, UniProt P34976) (assay: Displacement of [125I]-Sar1-Ile8-A II at the rabbit aorta angiotensin II receptor, type 1).
T1 sequence (P34976 whole entry): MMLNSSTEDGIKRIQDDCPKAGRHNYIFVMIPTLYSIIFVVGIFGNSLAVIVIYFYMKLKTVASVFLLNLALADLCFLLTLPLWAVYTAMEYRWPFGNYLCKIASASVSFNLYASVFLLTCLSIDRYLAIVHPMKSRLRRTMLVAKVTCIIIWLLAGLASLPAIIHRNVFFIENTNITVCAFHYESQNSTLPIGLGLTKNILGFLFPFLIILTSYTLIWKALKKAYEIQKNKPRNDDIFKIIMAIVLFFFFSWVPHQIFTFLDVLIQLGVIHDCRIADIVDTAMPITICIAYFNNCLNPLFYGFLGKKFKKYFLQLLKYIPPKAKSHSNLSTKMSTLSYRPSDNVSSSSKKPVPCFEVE
Assay type: tissue-based
Method in brief: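 Rabbit aorta membranes in 50 mM Tris-HCl pH 7.4, 5 mM MgCl2, 0.2 mg/mL bacitracin; 0.2% BSA only in original version. Nonspecific binding with 1 μM unlabeled Sar1Ile8-AII. Filtration, gamma counting. Duplicate tubes, five concentrations; IC50 from nonlinear regression of displacement curves, sometimes averaged over separate assays.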

Compound | IC50 [nM]
CCCCc1nnc(SCc2ccc(C(=O)OC)cc2)n1Cc1ccc(-c2ccccc2-c2nn[nH]n2)cc1 | 120
CCSc1nnc(COC)n1Cc1ccc(NC(=O)c2ccccc2C(=O)O)cc1 | 5200
CCCCc1nnc(SCc2cccc(C(=O)O)c2)n1Cc1ccc(NC(=O)c2ccccc2C(=O)O)cc1 | 15
CCCCc1nnc([S+]([O-])Cc2ccc(OC)cc2)n1Cc1ccc(NC(=O)c2ccccc2C(=O)O)cc1 (centres undefined) | 7.4
CCCCc1nnc(OCCc2ccccc2)n1Cc1ccc(-c2ccccc2-c2nnn[nH]2)cc1 | 63
CCCCc1nc2ccccc2n1Cc1ccc(-c2ccccc2-c2nn[nH]n2)cc1 | 96
CCCCc1nnc(SCc2cccc(C(=O)OC)c2)n1Cc1ccc(NC(=O)c2ccccc2C(=O)O)cc1 | 30
CCCc1nnc(SCc2ccccc2)n1Cc1ccc(NC(=O)c2ccccc2C(=O)O)cc1 | 120
CCCCc1nc(Cl)c(CO)n1Cc1ccc(-c2ccccc2C(=O)O)cc1 | 230
CCCCc1nn2c(C)c(-c3ccccc3)nc2n1Cc1ccc(-c2ccccc2-c2nnn[nH]2)cc1 | 13
CCCCc1nnc(SCc2cccc(OC)c2)n1Cc1ccc(-c2ccccc2-c2nn[nH]n2)cc1 | 94
CCCCc1nnc(SCc2ccccc2C)n1Cc1ccc(NC(=O)c2ccccc2C(=O)O)cc1 | 14
CCCCc1nnc(-c2ccncc2)n1Cc1ccc(NC(=O)c2ccccc2C(=O)O)cc1 | 1400
CCCSc1nnc(CCCc2ccccc2)n1Cc1ccc(NC(=O)c2ccccc2C(=O)O)cc1 | 320
CCCCc1nnc(NCc2ccc(Cl)cc2)n1Cc1ccc(-c2ccccc2-c2nn[nH]n2)cc1 | 140
CCCCc1nnc(SCC(=O)OC)n1Cc1ccc(NC(=O)c2ccccc2C(=O)O)cc1 | 330
CCCCc1nnc(SCCO)n1Cc1ccc(NC(=O)c2ccccc2C(=O)O)cc1 | 480
CCCSc1nnc(-c2ccccc2)n1Cc1ccc(NC(=O)c2ccccc2C(=O)O)cc1 | 1600
CCCCc1nnc(SCc2ccc(Cl)cc2)n1Cc1ccc(NC(=O)c2ccccc2C(=O)O)cc1 | 6.8
CCCCc1nnc([S+]([O-])Cc2ccc([N+](=O)[O-])cc2)n1Cc1ccc(-c2ccccc2-c2nnn[nH]2)cc1 (centres undefined) | 8.9
CCCCc1nnc(-c2ccco2)n1Cc1ccc(NC(=O)c2ccccc2C(=O)O)cc1 | 1000
CCSc1nnc(Cc2ccccc2)n1Cc1ccc(NC(=O)c2ccccc2C(=O)O)cc1 | 1000
CCCCc1nnc(SCC(C)C)n1Cc1ccc(-c2ccccc2-c2nn[nH]n2)cc1 | 72
CCCCc1nnc(SCC(=O)NC)n1Cc1ccc(NC(=O)c2ccccc2C(=O)O)cc1 | 720
CCCCc1nnc(SC(C(=O)OC)c2ccccc2)n1Cc1ccc(NC(=O)c2ccccc2C(=O)O)cc1 (centres undefined) | 6.1
CCCCc1nnc(SCc2ccc(OC)cc2)n1Cc1ccc(-c2ccccc2-c2nnn[nH]2)cc1 | 31

Compound | IC50 [nM]
CCCCc1nn2c(C)c(C)nc2n1Cc1ccc(-c2ccccc2-c2nn[nH]n2)cc1 | 7.8
CCCCc1nnc(S(C)(=O)=O)n1Cc1ccc(-c2ccccc2-c2nn[nH]n2)cc1 | 400
CCCCc1nnc(-c2cccnc2)n1Cc1ccc(NC(=O)c2ccccc2C(=O)O)cc1 | 1700
CCCCc1nn2c(-c3ccccc3)c(C)nc2n1Cc1ccc(-c2ccccc2-c2nnn[nH]2)cc1 | 170
CCCCc1nn2cc(CC)nc2n1Cc1ccc(-c2ccccc2-c2nn[nH]n2)cc1 | 55
CCCCc1nnc(SCc2cccc(OC)c2)n1Cc1ccc(NC(=O)c2ccccc2C(=O)O)cc1 | 21
CCCSc1nnc(Cc2ccccc2)n1Cc1ccc(NC(=O)c2ccccc2C(=O)O)cc1 | 380
CCCSc1nnc(CSc2ccccc2)n1Cc1ccc(NC(=O)c2ccccc2C(=O)O)cc1 | 1200
CCCCc1nnc(SCc2ccccc2C#N)n1Cc1ccc(NC(=O)c2ccccc2C(=O)O)cc1 | 60
CCCCc1nnc(SCCc2ccccc2)n1Cc1ccc(NC(=O)c2ccccc2C(=O)O)cc1 | 70
CCSc1nnc(-c2ccccc2)n1Cc1ccc(NC(=O)c2ccccc2C(=O)O)cc1 | 1900
CCCCc1nnc(SCc2ccccc2C(=O)OC)n1Cc1ccc(NC(=O)c2ccccc2C(=O)O)cc1 | 14
CCCCc1nnc([S+]([O-])Cc2ccc(OC)cc2)n1Cc1ccc(NC(=O)c2ccccc2-c2nn[nH]n2)cc1 (centres undefined) | 28
CCCCc1nnc(SCc2cccc(C)c2)n1Cc1ccc(NC(=O)c2ccccc2C(=O)O)cc1 | 32
CCCCc1nnc(NCc2ccc(OC)cc2)n1Cc1ccc(-c2ccccc2-c2nnn[nH]2)cc1 | 780
CCCCc1nnc(SC(CC)C(=O)OC)n1Cc1ccc(NC(=O)c2ccccc2C(=O)O)cc1 (centres undefined) | 300
CCCCc1nnc(SCc2ccccc2-c2nn[nH]n2)n1Cc1ccc(-c2ccccc2-c2nn[nH]n2)cc1 | 1.4
CCCCc1nnc(SCc2ccc(C(=O)O)cc2)n1Cc1ccc(-c2ccccc2-c2nnn[nH]2)cc1 | 24
CCCCc1nnc(-c2ccccc2)n1Cc1ccc(NC(=O)c2ccccc2C(=O)O)cc1 | 930
CCCCc1nnc(SCc2cccc(Cl)c2)n1Cc1ccc(NC(=O)c2ccccc2C(=O)O)cc1 | 26
CCCCc1nc(Cl)c(CC(=O)OC)n1Cc1ccc(NC(=O)c2ccccc2C(=O)O)cc1 | 420
CCCCc1nnc(SCc2ccc(OC)cc2)n1Cc1ccc(NC(=O)c2ccccc2-c2nn[nH]n2)cc1 | 4.1
CCCCc1nnc(C(=O)N(C)c2ccccc2)n1Cc1ccc(-c2ccccc2-c2nnn[nH]2)cc1 | 350
CCCCc1nnc(S)n1Cc1ccc(-c2ccccc2C(=O)O)cc1 | 860
CCCCc1nnc(SCc2ccc3ccccc3c2)n1Cc1ccc(NC(=O)c2ccccc2C(=O)O)cc1 | 49
CCCCc1nnc(Sc2ccccc2)n1Cc1ccc(NC(=O)c2ccccc2C(=O)O)cc1 | 60

Compound | IC50 [nM]
CCCCc1nnc(SCc2ccccc2Cl)n1Cc1ccc(NC(=O)c2ccccc2C(=O)O)cc1 | 30
CCCCc1nnc(C(=O)NCc2ccccc2)n1Cc1ccc(-c2ccccc2-c2nnn[nH]2)cc1 | 57
CCCSc1nnc(C(F)(F)F)n1Cc1ccc(NC(=O)c2ccccc2C(=O)O)cc1 | 2100
CCCCc1nnc(SCc2ccccc2C(=O)OC)n1Cc1ccc(-c2ccccc2-c2nnn[nH]2)cc1 | 90
CCCCCc1nnc(SCc2ccc(Cl)cc2)n1Cc1ccc(-c2ccccc2-c2nn[nH]n2)cc1 | 94
CCCCc1nnc(SCc2ccccc2[N+](=O)[O-])n1Cc1ccc(-c2ccccc2-c2nnn[nH]2)cc1 | 130
CCCCc1nnc(SCc2ccc(C)cc2)n1Cc1ccc(NC(=O)c2ccccc2C(=O)O)cc1 | 7.6
CCCCc1nnc(Sc2ccccc2)n1Cc1ccc(-c2ccccc2-c2nn[nH]n2)cc1 | 100
CCCCc1nnc(SCc2ccccc2Cl)n1Cc1ccc(-c2ccccc2-c2nnn[nH]2)cc1 | 110
CCCCc1nnc(SCc2ccccc2CO)n1Cc1ccc(-c2ccccc2-c2nn[nH]n2)cc1 | 36
CCCCc1nnc(SCC2CCCCC2)n1Cc1ccc(-c2ccccc2-c2nn[nH]n2)cc1 | 36
CCCCc1nnc(SCC(=O)c2ccccc2)n1Cc1ccc(NC(=O)c2ccccc2C(=O)O)cc1 | 190
CCCc1nnc(SCc2ccc(Cl)cc2)n1Cc1ccc(-c2ccccc2-c2nn[nH]n2)cc1 | 98
CCCCc1nnc(SCc2ccccc2C)n1Cc1ccc(-c2ccccc2-c2nn[nH]n2)cc1 | 17
CCCCc1nnc(SCCc2ccccc2)n1Cc1ccc(-c2ccccc2-c2nnn[nH]2)cc1 | 35
CCCCc1nn2c(-c3ccccc3)cnc2n1Cc1ccc(-c2ccccc2-c2nn[nH]n2)cc1 | 220
CCCCc1nnc([S+]([O-])Cc2ccccc2C(=O)O)n1Cc1ccc(-c2ccccc2-c2nnn[nH]2)cc1 (centres undefined) | 10
CCCCc1nnc(OCc2ccccc2)n1Cc1ccc(-c2ccccc2-c2nn[nH]n2)cc1 | 370
CCCCc1nnc(SC)n1Cc1ccc(-c2ccccc2-c2nnn[nH]2)cc1 | 310
CCCCc1nnc(SCc2ccc(C(F)(F)F)cc2)n1Cc1ccc(NC(=O)c2ccccc2C(=O)O)cc1 | 42
CCSc1nnc(C(F)(F)F)n1Cc1ccc(NC(=O)c2ccccc2C(=O)O)cc1 | 4800
CCCCc1nnc(SC(C(=O)O)c2ccccc2)n1Cc1ccc(NC(=O)c2ccccc2C(=O)O)cc1 (centres undefined) | 20
CCCCc1nnc([S+]([O-])Cc2ccc(OC)cc2)n1Cc1ccc(-c2ccccc2-c2nnn[nH]2)cc1 (centres undefined) | 50
CCCCc1nn2cc(C)nc2n1Cc1ccc(-c2ccccc2-c2nnn[nH]2)cc1 | 55

The compounds below were run on Rattus norvegicus (assay: Time from onset of action until significant (i.e., >= 30%) inhibition of pressor response no longer observed (3 mg/kg intravenous route)).
Assay type: functional
Method in brief: as §1

Compound | Duration [h]
CCCCc1nnc(SCc2ccccc2C)n1Cc1ccc(NC(=O)c2ccccc2C(=O)O)cc1 | 0.5
CCCCc1nnc(SCc2ccc(C)cc2)n1Cc1ccc(NC(=O)c2ccccc2C(=O)O)cc1 | 0.1

Each compound was assayed on Rattus norvegicus (assay: Peak inhibition of A II pressor response in conscious normotensive rats after intravenous administration of 1 mg/kg of drug (2 animals treated)).
Assay type: functional
Method in brief: (§2)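 Male Sprague-Dawley rats (300–400 g) catheterized under methohexital, recovered overnight, conscious. Compound given iv (saline or NaHCO3/saline/water vehicle) or po, with food withheld for oral dosing. AII 0.1 μg/kg iv bolus given at -45, -30 and -15 min, then at 5–60 min and every 30 min afterwards. Peak percent inhibition of the AII ΔMAP response, averaged over at least two rats.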

Compound | inhibition in vivo at 1 mg/kg [%]
CCCCc1nnc(SCc2ccccc2-c2nn[nH]n2)n1Cc1ccc(-c2ccccc2-c2nn[nH]n2)cc1 | 62
CCCCc1nnc(SCc2ccc(OC)cc2)n1Cc1ccc(NC(=O)c2ccccc2-c2nn[nH]n2)cc1 | 70

Each compound was assayed on Rattus norvegicus (assay: Peak inhibition of A II pressor response in conscious normotensive rats after intravenous administration of 3 mg/kg of drug (2 animals treated)).
Assay type: functional
Method in brief: as §2

Compound | inhibition in vivo at 3 mg/kg [%]
CCCCc1nnc(SCc2ccccc2C)n1Cc1ccc(NC(=O)c2ccccc2C(=O)O)cc1 | 56
CCCCc1nnc(SCc2ccc(C)cc2)n1Cc1ccc(NC(=O)c2ccccc2C(=O)O)cc1 | 50

From ChEMBL document CHEMBL1127039, “Nonpeptide angiotensin II antagonists derived from 4H-1,2,4-triazoles and 3H-imidazo[1,2-b][1,2,4]triazoles” (J Med Chem, 1993)
